Data on 48 sequences can be found in the EternaBench riboswitch data.

The series concerns MS2 coat protein. Kind of series: apparent Kd, MS2 coat protein; higher = weaker binding; RNA-MaP array; FMN 200 µM where present. A digest of the protocol:
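The apparent Kd is reported as the median of filtered per-cluster binding-curve fits. To get these curves, designs transcribed by stalled E. coli RNA polymerase on Illumina sequencing-chip clusters were titrated with SNAP-549-labelled MS2 coat protein from 0.7 or 1.5 nM, doubling to 3 µM. Titrations were run without and then with constant ligand in 100 mM Tris-HCl pH 7.5, 80 mM KCl, 4 mM MgCl2, BSA, DTT, yeast tRNA and Tween-20, and green signal was normalised to red-channel RNA signal and control-cluster median Fmax.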

Setting [1] is: designed as: OFF switch for flavin mononucleotide, no ligand.
[2] abbreviates: ligand present: flavin mononucleotide, designed as: OFF switch for flavin mononucleotide.
Where [3] appears, read: designed as: ON switch for flavin mononucleotide, no ligand.
[4] abbreviates: ligand present: flavin mononucleotide, designed as: ON switch for flavin mononucleotide.

For the sequence “UUUAUUUCGGCAGGAUAUACAUGUAUAUAUAUUUCUUUAUAUCUUAUUACAUGAGGAUCACCCAUGUAGAAGGGCCUUCUUCUC”, the “apparent Kd” value under setting [1] was determined as 55.1 nM and the “apparent Kd” value under setting [2] was 49.2 nM.

For the sequence “CCAUGUUAGCAGGAUAUGCCAUUAUUCCUUUACGCAGAAGGGCUUACAUGAGGAUCACCCAUGUAACAUUUCAU”, the “apparent Kd” value under setting [1] is 13.4 nM and the “apparent Kd” value under setting [2] came to 29.5 nM.

For “CAAAGUUGGUAAGGAUAUCCCACAUUAUUCUGGCCCGUGCAAGCUACAUGAGGAUCACCCAUGUGGGAGAAGGUGCGUUAAAGA”, the “apparent Kd” value reads like this: under setting [1], 22 nM; under setting [2], 33.7 nM.

Regarding “UGACUAGUAAUGUAUCGAAAGAUCACAUGAGGAUCACCCAUGUAGGAUAUGAGCAGAAAAUCUGCUCAGAAGGACAUGCUAGUC”, the “apparent Kd” value by setting is: under setting [1], 5.9 nM; under setting [2], 7.36 nM.

With “UGCUGUGUCAGAGGAUAUACAUCAAUAAUCCAUUGCAAAUAGCGAUGGACAUGAGGAUCACCCAUGUAGAAGGCUGUCACAGCA”, the “apparent Kd” value under setting [1] came out at 111 nM and the “apparent Kd” value under setting [2] is 384 nM.

Regarding “ACCCGGGCUAACAUGAGGAUCACCCAUGUGUUAUACUUAAUAUAGGAUAUGUUUAUACUUUUUGGGCAGAAGGAUGGCCCGGGU”, the “apparent Kd” value by setting is: under setting [3], 80.1 nM; under setting [4], 62.5 nM.

With “ACUUGUAAGCAGAAGGCAGUCAUUAUAUUCGUCAUGUAGACAUGAGGAUCACCCAUGUAUAGUACUGAGGAUAUGCAUCGAUAG”, the “apparent Kd” value under setting [1] was found to be 7.84 nM and the “apparent Kd” value under setting [2] stood at 12.9 nM.

Regarding “UCAUAUAUACAAGGAUAUCAAUUAUUUACACAUCCUACAUGAGGAUCACCCAUGUUUUAAUAUUUUGAGAAGGUGUAAUGUCGG”, the “apparent Kd” value under setting [3] was found to be 24 nM and the “apparent Kd” value under setting [4] came to 30.7 nM.

Take “GUAGCAACAUGAGGAUCACCCAUGUAGGAUAUCGCUAUUGUAAUCAUGAAACAUGAUUACAAUAGCGAGAAGGACAUAUGCUAU”: the “apparent Kd” value is 7 nM under setting [1] and 10.3 nM under setting [2].

For the sequence “GUCGUGCAGCUUUGCUGUACGAGUACAUGAGGAUCACCCAUGUAGGAUAUGGUACGCUUUGCGUGCCAGAAGGACGUGCGUUGG”, the “apparent Kd” value by setting is: under setting [1], 48 nM; under setting [2], 134 nM.

For the sequence “AUUAAACAUGAGGAUCACCCAUGUCAACAAAGUCGAGGAUAUGGGCAAAUAAAAUAAGAACCAGAAGGCGAAUAAU”, the “apparent Kd” value by setting is: under setting [3], 259 nM; under setting [4], 38 nM.

In the case of “AUAGUGCGCGAGAAGGACGUACCACAUGUUGAUCACCGAUAUAAGGAACGUAGGAUAUUGCACAUGAGGAUCACCCAUGUGGAU”, the “apparent Kd” value is, setting by setting: under setting [3], 16.6 nM; under setting [4], 21.3 nM.

For “AGGGUAGACGUAGGAUAUACGGAAUGAAUGAAAGUAGAAGGAUGACAUGAGGAUCACCCAUGUGAAAUGAAAUGAUGAAGGGUG”, the “apparent Kd” value amounted to 579 nM under setting [1] and 510 nM under setting [2].

Turning to “UUAUACAUUCGAGGAUAUCGGAGAGAAAUCUUUCGAGAAGGCGAUUCAUGAUGUAUUAUCCUGGACAUGAGGAUCACCCAUGUA”, the “apparent Kd” value runs as follows: under setting [3], 96.8 nM; under setting [4], 76.9 nM.

With “UCGCUGCGAGGAUAUACGUUUGCGCGUUUUCGUUUGCGCGUACAUGAGGAUCACCCAUGUAGAAGGCGCGCGGC”, the “apparent Kd” value under setting [1] worked out at 14.3 nM and the “apparent Kd” value under setting [2] is 14.8 nM.

Turning to “UGGUACUAGGGAGGAUAUGGGAAGAUACAUGAGGAUCACCCAUGUUUAAGAAUGCCGAGAGGCAACUAGAAGGCCCUCGUACCU”, the “apparent Kd” value under setting [3] is 432 nM and the “apparent Kd” value under setting [4] is 20.1 nM.

In the case of “AAUUAUUUUUGAGGAUAUCGUGGUGAAACACCACGAGAAGGCAAGAUACACAUGAGGAUCACCCAUGUGAGCCUGAUGCUUAUG”, the “apparent Kd” value reads like this: under setting [1], 16.9 nM; under setting [2], 21.4 nM.

“AAGUCGCACCAGAAGGGUCAACCAAUAAAUUAGACAGGAUAUGGGCGAUAUGUAUGUCGCGACAUGAGGAUCACCCAUGUCCGG”: the “apparent Kd” value runs as follows: under setting [3], 17.7 nM; under setting [4], 6.08 nM.

With “AUUAUAUAGCAAGGAUAUAGAAUAUUAUUUUAACAUGAGGAUCACCCAUGUAACCUUAUGUGUAGCUAGAAGGUGCAUUUAUUA”, the “apparent Kd” value is, setting by setting: under setting [1], 73.2 nM; under setting [2], 109 nM.

For the sequence “GCACUUAAAAUUGAACCGUUUCGAACAUGAGGAUCACCCAUGUAGGAUAUGCUAAAAGUUGUGAUGCAGAAGGACAAUAAGUGC”, the “apparent Kd” value under setting [1] came to 6.82 nM and the “apparent Kd” value under setting [2] was 6.67 nM.

On to “ACCAUUUACUAAUUAUCUAUACAUGAGGAUCACCCAUGUUAAGAGGAUAUCAUCGUGAAACACGAUGAGAAGGCUUAGCAUUCG”, for which the “apparent Kd” value came out at 54.5 nM under setting [1] and 187 nM under setting [2].

Regarding “AGAAACUACGAGAAGGACAUGUGGAAAAACGCAAACAUGAGGAUCACCCAUGUAGGAUAUCGUAGUUUCAGGAUCGUGAGAUCA”, the “apparent Kd” value reads like this: under setting [1], 304 nM; under setting [2], 367 nM.

“UGUUGUAAUACAGGAUAUCUAUUAUUUUUAUUUAGAGAAGGGUAAUCACAUGAGGAUCACCCAUGUAUAUACGAGGAAGAAGAG”: the “apparent Kd” value by setting is: under setting [3], 186 nM; under setting [4], 182 nM.

Take “CAAGUCAUAGCUUCUUAGCCAGCCAGAAGGGUCUACAUGAGGAUCACCCAUGUGGUCUCGAAGGGACAGGAUAUGGAGGGCGUA”: the “apparent Kd” value reads like this: under setting [1], 11.1 nM; under setting [2], 37.7 nM.

As to “UUUUUUUAUAAGGAUAUGGGAGUCGAUAGACACCCAGAAGGUAUAACAUGAGGAUCACCCAUGUGUCCUUUUUU”, the “apparent Kd” value was 21.2 nM under setting [1] and 24.1 nM under setting [2].

On to “GUGCCUUGGAAGAAGGCCGAUAGCAAAGCUAUCGGAGGAUAUUCAUACCGGAAACGGACAUGAGGAUCACCCAUGUGGCACAAA”, for which the “apparent Kd” value is 15.3 nM under setting [3] and 6.96 nM under setting [4].

For the sequence “UGGUGACGUUUCUUCUCGACAUGAGGAUCACCCAUGUAGACAGAGGAUAUCCGAGUUGCCAAUAAGGAGAAGGCUGACUGCGAA”, the “apparent Kd” value is, setting by setting: under setting [1], 6.61 nM; under setting [2], 10.2 nM.

For the sequence “GUAACAUGAGGAUCACCCAUGUCGUGCUAGAUGAGUUCUGGUGAGGAUAUACAUGGUAAAUAACUGUAGAAGGUGCUGGGUACA”, the “apparent Kd” value reads like this: under setting [3], 159 nM; under setting [4], 167 nM.

Take “ACGCGUUGGGAGAAGGUACAUUAAAUUAGUUACACAUGAGGAUCACCCAUGUAAGGAUAUCCCAUCGUGUAAUAUUAUACAGCA”: the “apparent Kd” value is, setting by setting: under setting [1], 9.76 nM; under setting [2], 9.62 nM.

For the sequence “CGCAUGCGUAGAAUUAGCAGCUGACAGGAUAUGACAUGAGGAUCACCCAUGUGAAUUAAGAAGAGUCAGAAGGGUCACGAUGCG”, the “apparent Kd” value under setting [1] stood at 9.98 nM and the “apparent Kd” value under setting [2] amounted to 9.98 nM.

With “GUAGCAUACCAAGGAUAUUCAGGGCUUGGAUAGACAUGAGGAUCACCCAUGUGGCGAAAGUCUAGGGAGAAGGUGGAAUGCUAC”, the “apparent Kd” value under setting [3] came out at 16.8 nM and the “apparent Kd” value under setting [4] came to 15.1 nM.

In the case of “UAAAAGUGAGGAUAUGCGAAGGCGUCUGAUAGACGAGGCUAGCAGAAGGCACAUGAGGAUCACCCAUGUGGGAU”, the “apparent Kd” value under setting [1] stood at 89.7 nM and the “apparent Kd” value under setting [2] was 152 nM.

On to “GUGUAGAUAGGAUAUGCUUAGAGCUUACGAAAGUAGGCUCUACAUGAGGAUCACCCAUGUAGAAGGGUCUACAC”, for which the “apparent Kd” value worked out at 31.3 nM under setting [1] and 19.1 nM under setting [2].

“AUCAGCUUGUCAGGAUAUGCAUGUCAACGAAAGUUGACAAUCUUAAUAACAUGAGGAUCACCCAUGUAGAAGGGACGAGCUGAU”: the “apparent Kd” value reads like this: under setting [1], 17.1 nM; under setting [2], 19.3 nM.

As for “CUUUUGUGAGGAUAUUAGUAGUAAUACAAUAGUAUUACUACUGAGAAGGCACAUGAGGAUCACCCAUGUUCCUC”, the “apparent Kd” value under setting [1] is 38.2 nM and the “apparent Kd” value under setting [2] amounted to 147 nM.

For “CACAGGGAUUCAGGAUAUAUUAGCCGAGGCCGCGUAGAAGGGAAAUCCUGACAUGAGGAUCACCCAUGUUAACCCACUUUCCAU”, the “apparent Kd” value amounted to 28.2 nM under setting [3] and 28.8 nM under setting [4].

On to “ACGGCACAUGAGGAUCACCCAUGUGCCGAGAGGCGAGGAUAUCGAAAAAAAAAAAAAAAACGAGAAGGCGCGAGAA”, for which the “apparent Kd” value stood at 16.5 nM under setting [3] and 14.4 nM under setting [4].

“AGUAUGAGAGGAUAUACGAAUAAACAUGGAAACAUGAUGGGACAUGAGGAUCACCCAUGUAGAAGGCUCGUACA”: the “apparent Kd” value is, setting by setting: under setting [1], 118 nM; under setting [2], 358 nM.

In the case of “AGCACGAAAGUGCAACGAUGUAGCAGAAGGACAUGAGGAUCACCCAUGUAAGCAGUAUCUGCAAUGUAGGAUAUGCUACAUCGA”, the “apparent Kd” value under setting [1] was 13.6 nM and the “apparent Kd” value under setting [2] turned out to be 119 nM.

With “GGAAAACAUGAGGAUCACCCAUGUGAGGAUAUCGAUGUCCAGGGCCGGGUGCGGGACUCGAGAAGGCACUUGGA”, the “apparent Kd” value by setting is: under setting [1], 64.5 nM; under setting [2], 41.6 nM.

Turning to “GCAUGGAAAGUGAGGAUAUACCACUGGAUACAGUGGUAGAAGGCACAUGAGGAUCACCCAUGUCUCUACCAUGC”, the “apparent Kd” value by setting is: under setting [1], 13.6 nM; under setting [2], 30.8 nM.

With “CUAUCUUGCAAGGAUAUGCAAUUUAUUAUUUAUGCAGAAGGUGCUACAUGAGGAUCACCCAUGUUUCUGGGUUU”, the “apparent Kd” value is 134 nM under setting [1] and 257 nM under setting [2].

As to “AAAAAACAUGAGGAUCACCCAUGUGAGGAUAUGCGAAAAAAAAAAAAAAAAAAAAAAAGCAGAAGGUACAAAAA”, the “apparent Kd” value is 92.2 nM under setting [1] and 47.6 nM under setting [2].

For the sequence “GGGCUCGGAGGAUAUACAUGAGGAUCACCCAUGUAUCUGGGUCUUAUUGGGCUCGGGUGUAGAAGGCUGGGUCU”, the “apparent Kd” value under setting [1] was 13.9 nM and the “apparent Kd” value under setting [2] was 15.5 nM.

Turning to “CUUUAGUGAGGAUAUUAGUAGUAAUACAAUAGUAUUACUACUGAGAAGGCACAUGAGGAUCACCCAUGUUCCUC”, the “apparent Kd” value turned out to be 27.8 nM under setting [1] and 292 nM under setting [2].

As for “GAUAGGACAGAGAAGGACAUAGCUAGAGAUACUAGCAUACGAACCUUUACAUGAGGAUCACCCAUGUAGGAUAUCUGUCCUAUC”, the “apparent Kd” value worked out at 5.43 nM under setting [1] and 6.78 nM under setting [2].

For the sequence “AUUUCGUCAGGAUAUCCUAGUAAUUGUUUCAUAUUUACAAAGGAGAAGGGACAUGAGGAUCACCCAUGUUUGUC”, the “apparent Kd” value is, setting by setting: under setting [1], 24.7 nM; under setting [2], 23.1 nM.

Regarding “UUAUGUAUUGUAGGAUAUCACAAGUUAUGUAUUAUAAUUGUAAUUUUGUAAUGAGAAGGACAUAUACAUGAGGAUCACCCAUGU”, the “apparent Kd” value under setting [1] is 18.9 nM and the “apparent Kd” value under setting [2] was determined as 14.9 nM.

For orientation: apparent Kd means the concentration giving half-maximal binding under the conditions of the assay.
